We go through eleven compounds from ChEMBL document CHEMBL4229432, “Synthesis and biological properties of aryl methyl sulfones” (Bioorg Med Chem, 2018).

A value given as a limit tells only on which side of the number the result lay.

Series [1] relates to Rattus norvegicus. Put plainly: Antiinflammatory activity in Sprague-Dawley rat assessed as inhibition of carrageenan-induced paw edema at 70 mg/kg, po pretreated for 1 hr followed by carrageenan challenge and measured after 3 hrs by plethysmometer relative to control. The series is classed as functional. The method, boiled down:
(§1)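 Modified Winter's method in young adult male Sprague-Dawley rats (160-200 g, groups of six), starved 24 h. Oral dose given 1 h before subplantar injection of 0.1 mL 1% carrageenan in sterile pyrogen-free 0.9% NaCl. Paw volume measured by water displacement plethysmometry before and at 3 and 4 h. % inhibition vs controls; mean ± S.E.M.; unpaired one-tailed Student's t-test.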
Background: In the carrageenan paw model, swelling and tenderness develop within hours.

Series [2] has as its target T1, Prostaglandin G/H synthase 1 (Ovis aries, UniProt P05979).
T1 sequence (P05979 whole entry): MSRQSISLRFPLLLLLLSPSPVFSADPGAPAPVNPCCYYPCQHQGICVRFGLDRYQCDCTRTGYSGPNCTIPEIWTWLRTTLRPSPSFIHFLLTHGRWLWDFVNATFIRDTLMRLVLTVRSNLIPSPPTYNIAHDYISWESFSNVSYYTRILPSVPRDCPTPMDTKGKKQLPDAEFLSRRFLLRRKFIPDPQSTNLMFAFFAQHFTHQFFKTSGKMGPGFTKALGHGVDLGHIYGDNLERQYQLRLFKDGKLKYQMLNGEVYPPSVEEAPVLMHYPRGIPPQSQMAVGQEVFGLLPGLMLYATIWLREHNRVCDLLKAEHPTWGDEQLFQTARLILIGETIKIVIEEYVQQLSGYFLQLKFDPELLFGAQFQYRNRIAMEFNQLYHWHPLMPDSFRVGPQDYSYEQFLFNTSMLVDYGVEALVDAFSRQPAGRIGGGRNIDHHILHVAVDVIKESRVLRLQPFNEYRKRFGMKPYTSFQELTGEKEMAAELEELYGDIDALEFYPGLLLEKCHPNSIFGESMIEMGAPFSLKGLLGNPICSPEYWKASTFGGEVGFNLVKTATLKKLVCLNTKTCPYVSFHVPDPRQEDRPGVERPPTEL
Description: Inhibition of ovine COX1 assessed as reduction in PGH2 production by enzyme immunoassay.

The subject of series [3] is Rattus norvegicus. Put plainly: Toxicity in Sprague-Dawley rat at 70 mg/kg, po. Particulars: in vivo. Format: organism-based.
Series [4] deals with Rattus norvegicus. Put plainly: Antiinflammatory activity in Sprague-Dawley rat assessed as inhibition of carrageenan-induced paw edema at 70 mg/kg, po pretreated for 1 hr followed by carrageenan challenge and measured after 4 hrs by plethysmometer relative to control. The series is classed as functional. The method, boiled down:
as §1

Another series relates to HT-29. Description: Growth inhibition of human HT-29 cells by MTT assay. The series is classed as cell-based. A general note: Tetrazolium dyes change colour on reduction, which living cells bring about.
Series [5] relates to Mus musculus. Put plainly: Analgesic activity in CD1 mouse assessed as inhibition of acetic acid-induced writhings at 10 mg/kg, po pretreated for 30 mins followed by acetic acid challenge for 5 mins and measured for 30 mins relative to control. The series is classed as functional. The method, boiled down: (§2)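 Male Swiss CD1 mice, 4-5 weeks, 25 ± 5 g, acclimatized one week. Dose adjusted to body weight and given orally by feeding needle 30 min before i.p. acetic acid (25 mg/kg; 0.25 mL/25 g). NaCl solution served as control. […] Mean ± S.E.M., at least four mice; one-way ANOVA with Student-Newman-Keuls.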
(In writhing tests, fewer writhes than in controls are read as antinociception.)

In series [6] the test system is Mus musculus. Description: Analgesic activity in CD1 mouse assessed as inhibition of acetic acid-induced writhings at 70 mg/kg, po pretreated for 30 mins followed by acetic acid challenge for 5 mins and measured for 30 mins relative to control. Format: functional. The method, boiled down: as §2
Series [7] relates to Mus musculus. Put plainly: Analgesic activity in CD1 mouse assessed as inhibition of acetic acid-induced writhings at 20 mg/kg, po pretreated for 30 mins followed by acetic acid challenge for 5 mins and measured for 30 mins relative to control. Format: functional. Summed up: as §2
Series [8] deals with Mus musculus. Put plainly: Analgesic activity in CD1 mouse assessed as inhibition of acetic acid-induced writhings at 70 mg/kg, po pretreated for 30 mins followed by acetic acid challenge. The series is classed as functional, organism-based. Conditions: TDE = time-dependent effect. The method, boiled down:
as §2

In series [9] the test system is Rattus norvegicus. Put plainly: Ulcerogenicity in Sprague-Dawley rat assessed as gastric lessions at 70 mg/kg, po measured after 4 hrs. Format: toxicity, organism-based. Particulars: in vivo. The method, boiled down:
(§3)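 Male Sprague-Dawley rats, 180 ± 20 g, acclimatized one week, 3 per group. Oral dosing by feeding needle, adjusted to body weight; saline and carboxymethylcellulose served as controls. Killed 4 h after dosing; stomach opened along the greater curvature, rinsed with saline, and lesions scored under a magnifying glass.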

For series [10], the system named is Rattus norvegicus. Put plainly: Ulcerogenicity in Sprague-Dawley rat assessed as hyperemia at 70 mg/kg, po measured after 4 hrs. The series is classed as toxicity, organism-based. Conditions: in vivo. The method, boiled down: as §3

What is called inhibition in vivo is the share of the control response that was lost under treatment. What is called IC50 is the concentration at which inhibition is half-maximal. In the case of `CC(C)Cc1ccc(S(C)(=O)=O)cc1`, the inhibition in vivo at 70 mg/kg stood at 9.6% in the series with Rattus norvegicus [1] and 9.5% in the series on Rattus norvegicus [4]. For the same compound, the IC50 in series [2] came out at 7.02 µM. In addition, the Activity result in the series on Rattus norvegicus [3] was “Non-Toxic”.
For the compound `COc1ccc2c(c1)c(S(C)(=O)=O)c(C)n2C(=O)c1ccc(Cl)cc1`, the inhibition in vivo at 70 mg/kg with Rattus norvegicus [1] was determined as 29.9%; with Rattus norvegicus [4], 32.5%. In addition, the 50% inhibitory concentration (IC50) in series [2] is 0.39 µM; with HT-29 it was more than 200 µM. Besides, the Activity result in the series with Rattus norvegicus [3] is “Non-Toxic”.
Turning to `CN1c2ccccc2Sc2ccc(S(C)(=O)=O)cc21`, the IC50 in series [2] stood at 1.36 µM. Further, in the series with Rattus norvegicus [3], the Activity entry is listed as “Non-Toxic”.
In the case of `CC(C(=O)O)c1cccc(Oc2ccccc2)c1` (configuration not stated) [FENOPROFEN], the 50% inhibitory concentration (IC50) in [2] was 2.73 µM.
For the compound `CS(=O)(=O)c1cccc(Oc2ccccc2)c1`, the inhibition in vivo at 70 mg/kg in the series with Rattus norvegicus [1] stood at 27.8%; in the series on Rattus norvegicus [4] it was 25.4%. The IC50 in series [2] worked out at 4.89 µM. Further, the Activity result with Rattus norvegicus [3] was “Non-Toxic”.
Take `CC(C)Cc1ccc(C(C)C(=O)O)cc1` (configuration not stated) [IBUPROFEN]: the inhibition in vivo at 10 mg/kg in the series with Mus musculus [5] was found to be 48%. The figures for the inhibition in vivo at 70 mg/kg in the series with Mus musculus [6] and in the series with Rattus norvegicus [4] were 66.7% and 23.9%, respectively. Further, the inhibition in vivo at 20 mg/kg in the series on Mus musculus [7] was determined as 53%.
Regarding `CS(=O)(=O)c1ccc(C(=O)c2ccoc2)cc1`, in the series on Mus musculus [5], the inhibition in vivo at 10 mg/kg stood at 45.9%. Besides, the inhibition in vivo at 70 mg/kg worked out at 27.6% with Rattus norvegicus [1], 64.9% in the series with Mus musculus [6] and 25.9% in the series on Rattus norvegicus [4]. For the same compound, the IC50 in series [2] was 0.18 µM; with HT-29, more than 200 µM. Also, the Activity entry in the series on Rattus norvegicus [3] and with Rattus norvegicus [9] was “Non-Toxic” each time. Also, the inhibition result in the series on Mus musculus [8] was “Tde”. The inhibition in vivo at 20 mg/kg with Mus musculus [7] came to 50.5%.
`CN1c2ccccc2Sc2ccc(CC(=O)O)cc21` [METIAZINIC ACID]: the half-maximal inhibitory concentration (IC50) in series [2] was 6.23 µM.
As to `CS(=O)(=O)c1ccc(C(=O)c2ccc(Cl)cc2)cc1`, the inhibition in vivo at 70 mg/kg in the series with Rattus norvegicus [1] worked out at 14.9%; with Rattus norvegicus [4] it was 18.9%. Also, the IC50 in series [2] was 5.29 µM. For the same compound, the Activity entry with Rattus norvegicus [3] is on record as “Non-Toxic”.
`CC(C(=O)O)c1cccc(C(=O)c2ccccc2)c1` (configuration not stated) [KETOPROFEN]: the IC50 in series [2] was determined as 0.11 µM.
For `COc1ccc2cc(S(C)(=O)=O)ccc2c1`, in the series with Mus musculus [5], the inhibition in vivo at 10 mg/kg amounted to 49.3%. The results for the Activity entry in the series on Rattus norvegicus [10], in the series on Rattus norvegicus [3] and in the series with Rattus norvegicus [9] were “Toxic”, “Non-Toxic” and “Non-Toxic”, respectively. The values for the inhibition in vivo at 70 mg/kg in the series on Rattus norvegicus [1], with Mus musculus [6] and in the series on Rattus norvegicus [4] were 29.4%, 60.1% and 34.6%, respectively. Moreover, the figures for the concentration for half-maximal inhibition (IC50) (in series [2]; in the series on HT-29) were 0.04 µM and more than 200 µM, respectively. In addition, in the series on Mus musculus [8], the inhibition entry is “Tde”. Further, the inhibition in vivo at 20 mg/kg in the series on Mus musculus [7] came to 56.2%.
